Key:
[1] = Inhibition of mouse full length GST-tagged BRAF V600E mutant-mediated Mek1 phosphorylation preincubated for 1 hr prior to substrate addition measured after 25 mins by PAGE analysis
[2] = Antiproliferative activity against human WM266.4 cells after 24 hrs by MTT assay; format: functional; conditions: WM 266-4, 24 h
Summary of the method: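 WM266.5 (so in the source) melanoma cells in DMEM/10% FBS, 37 °C, 5% CO2; seeded 1000 cells/well and left 24 h to reattach. DMSO stocks (20 mM) serially diluted in medium to final 100 µM–0.005 µM. Exposure 24 h at 37 °C. Viability by MTT reduction, absorbance at 590 nm; GI50 calculated.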

[3] = Acute oral toxicity in po dosed rat after 14 days; format: organism-based; conditions: in vivo
Summary of the method: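 Single 5000 mg/kg dose given by oral gavage to ten healthy rats. Mortality, gross toxicity signs and behavioural changes were checked at least once daily for 14 days. Body weights were taken before dosing and on days 7 and 14.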

SMILES | IC50 [1] [µM] | pIC50 [1] | GI50 [2] [µM] | LD50 at 336 h [3] [mg/kg]
O=C(c1cncc(Br)c1)N1N=C(c2ccc(Cl)cc2)CC1c1ccc(Br)cc1 (stereo not drawn) | 7.82 | 5.107 | 8.01 | 
COc1ccc(C2=NN(C(=O)c3cccnc3Cl)C(c3ccc(OCc4ccccc4)cc3)C2)cc1 (stereo not drawn) | 6.49 | 5.188 | 9.15 | 
O=C(c1ccc(Cl)nc1)N1N=C(c2ccc(Cl)cc2)CC1c1ccc(Br)cc1 (stereo not drawn) | 7.34 | 5.134 | 9.87 | 
O=C(c1cncc(Br)c1)N1N=C(c2ccc(Cl)cc2)CC1c1ccc(OCc2ccccc2)cc1 (stereo not drawn) | 7.61 | 5.119 | 8.13 | 
COc1ccc(C2=NN(C(=O)c3cccnc3Cl)C(c3ccc(Br)cc3)C2)cc1 (stereo not drawn) | 5.57 | 5.254 | 3.05 | 
Cc1ccc(C(=O)N2N=C(c3ccc(Cl)cc3)CC2c2ccc(Cl)cc2)c(Cl)n1 (stereo not drawn) | 7.77 | 5.11 | 8.87 | 
O=C(c1cccnc1Cl)N1N=C(c2ccc(Cl)cc2)CC1c1ccc(Br)cc1 (stereo not drawn) | 8.67 | 5.062 | 7.45 | 
COc1ccc(C2=NN(C(=O)c3ccc(C)nc3Cl)C(c3ccc(OC)cc3)C2)cc1 (stereo not drawn) | 5.14 | 5.289 | 5.74 | 
COc1ccc(C2=NN(C(=O)c3ccc(C)nc3Cl)C(c3ccc(Cl)cc3)C2)cc1 (stereo not drawn) | 0.58 | 6.237 | 1.44 | 
Cc1ccc(C(=O)N2N=C(c3ccc(Cl)cc3)CC2c2ccc(Cl)cc2)cn1 (stereo not drawn) | 3.58 | 5.446 | 3.79 | 
O=C(c1cncc(Br)c1)N1N=C(c2ccc(Cl)cc2)CC1c1ccc(Cl)cc1 (stereo not drawn) | 4.77 | 5.321 | 6.09 | 
COc1ccc(C2=NN(C(=O)c3cncc(Br)c3)C(c3ccc(OC)cc3)C2)cc1 (stereo not drawn) | 4.58 | 5.339 | 7.56 | 
O=C(c1cccnc1Cl)N1N=C(c2ccc(Cl)cc2)CC1c1ccc(Cl)cc1 (stereo not drawn) | 2.12 | 5.672 | 3.58 | 
COc1ccc(C2=NN(C(=O)c3cccnc3Cl)C(c3ccc(Cl)cc3)C2)cc1 (stereo not drawn) | 0.47 | 6.328 | 0.78 | 
O=C(c1cccnc1Cl)N1N=C(c2ccc(Cl)cc2)CC1c1ccc(OCc2ccccc2)cc1 (stereo not drawn) | 4.42 | 5.355 | 7.71 | 
COc1ccc(C2=NN(C(=O)c3cncc(Br)c3)C(c3ccc(OCc4ccccc4)cc3)C2)cc1 (stereo not drawn) | 4.27 | 5.272 | 6.24 | 
COc1ccc(C2=NN(C(=O)c3ccc(Cl)nc3)C(c3ccc(OCc4ccccc4)cc3)C2)cc1 (stereo not drawn) | 6.78 | 5.369 | 10.6 | 
COc1ccc(C2=NN(C(=O)c3ccc(Cl)nc3)C(c3ccc(Br)cc3)C2)cc1 (stereo not drawn) | 6.89 | 5.162 | 7.13 | 

SMILES | IC50 [1] [µM] | pIC50 [1] | GI50 [2] [µM] | LD50 at 336 h [3] [mg/kg]
COc1ccc(C2=NN(C(=O)c3ccc(Cl)nc3)C(c3ccc(Cl)cc3)C2)cc1 (stereo not drawn) | 0.51 | 6.292 | 1.45 | 
COc1ccc(C2=NN(C(=O)c3ccc(C)nc3Cl)C(c3ccc(Br)cc3)C2)cc1 (stereo not drawn) | 6.76 | 5.17 | 8.47 | 
Cc1ccc(C(=O)N2N=C(c3ccc(Cl)cc3)CC2c2ccc(OCc3ccccc3)cc2)cn1 (stereo not drawn) | 7.02 | 5.154 | 9.2 | 
COc1ccc(C2=NN(C(=O)c3ccc(C)nc3)C(c3ccc(Br)cc3)C2)cc1 (stereo not drawn) | 4.23 | 5.373 | 4.28 | 
COc1ccc(C2=NN(C(=O)c3ccc(C)nc3)C(c3ccc(OCc4ccccc4)cc3)C2)cc1 (stereo not drawn) | 1.63 | 5.788 | 7.95 | 
Cc1ccc(C(=O)N2N=C(c3ccc(Cl)cc3)CC2c2ccc(Br)cc2)c(Cl)n1 (stereo not drawn) | 7.35 | 5.134 | 10.8 | 
COc1ccc(C2=NN(C(=O)c3ccc(C)nc3)C(c3ccc(Cl)cc3)C2)cc1 (stereo not drawn) | 0.2 | 6.796 | 0.89 | > 5000
COc1ccc(C2=NN(C(=O)c3ccc(Cl)nc3)C(c3ccc(OC)cc3)C2)cc1 (stereo not drawn) | 7.56 | 5.121 | 6.45 | 
COc1ccc(C2=NN(C(=O)c3cccnc3Cl)C(c3ccc(OC)cc3)C2)cc1 (stereo not drawn) | 6.14 | 5.212 | 4.35 | 
CNC(=O)c1cc(Oc2ccc(NC(=O)Nc3ccc(Cl)c(C(F)(F)F)c3)cc2)ccn1 [SORAFENIB] | 0.06 |  | 8.12 | 
COc1ccc(C2=NN(C(=O)c3ccc(C)nc3)C(c3ccc(OC)cc3)C2)cc1 (stereo not drawn) | 3.42 | 5.466 | 4.93 | 
Cc1ccc(C(=O)N2N=C(c3ccc(Cl)cc3)CC2c2ccc(OCc3ccccc3)cc2)c(Cl)n1 (stereo not drawn) | 12.9 | 4.89 | 11.4 | 
COc1ccc(C2=NN(C(=O)c3ccc(C)nc3Cl)C(c3ccc(OCc4ccccc4)cc3)C2)cc1 (stereo not drawn) | 3.01 | 5.521 | 10.5 | 
COc1ccc(C2=NN(C(=O)c3cncc(Br)c3)C(c3ccc(Br)cc3)C2)cc1 (stereo not drawn) | 3.51 | 5.455 | 5.63 | 
COc1ccc(C2=NN(C(=O)c3cncc(Br)c3)C(c3ccc(Cl)cc3)C2)cc1 (stereo not drawn) | 0.38 | 6.42 | 1.29 | 
O=C(c1ccc(Cl)nc1)N1N=C(c2ccc(Cl)cc2)CC1c1ccc(Cl)cc1 (stereo not drawn) | 7.16 | 5.145 | 9.89 | 
O=C(c1ccc(Cl)nc1)N1N=C(c2ccc(Cl)cc2)CC1c1ccc(OCc2ccccc2)cc1 (stereo not drawn) | 16.4 | 4.784 | 13.2 | 
Cc1ccc(C(=O)N2N=C(c3ccc(Cl)cc3)CC2c2ccc(Br)cc2)cn1 (stereo not drawn) | 7.05 | 5.152 | 7.65 | 

— ChEMBL document CHEMBL2034910, “Synthesis, biological evaluation and 3D-QSAR studies of novel 4,5-dihydro-1H-pyrazole niacinamide derivatives as BRAF inhibitors” (Bioorg Med Chem, 2012)
